From publication PMC6120582 (Science (New York, N.Y.), 2018) come the findings set out here.

For one assay, the target named is eIF2 (Homo sapiens, UniProt P41091). The experiment in a line: GDP unloading assay, displacement of Bodipy-GDP. The class given is binding. To be noted: 1000-fold excess of unlabelled GDP; exchange catalysed by eIF2B.
Assay [1] addresses eIF2B(αβγδε)2 (Homo sapiens, UniProt P49770+Q9UI10, Q9UI10:L179A). The experiment in a line: GEF assay, unloading of Bodipy-GDP from eIF2. The class given is biochemical. The settings on record: assembled eIF2B(βγδε) and eIF2B(α2); activator. In outline:
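Human eIF2B subunits were co-expressed in E. coli from three plasmids, and the βγδε (δL179A) and α2 subcomplexes were purified separately and combined. The substrate was non-phosphorylated human eIF2 from gcn2Δ S. cerevisiae, loaded with Bodipy-GDP. A 1000-fold excess of unlabeled GDP was added as a chase, and the fluorescence decrease was followed with and without test compound. kobs came from a single-exponential fit.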

For assay [2], the target named is eIF2B(αβγδε)2 (Homo sapiens, UniProt P49770+Q9UI10, P49770:H188A). The experiment in a line: decamer stability, sucrose gradient velocity sedimentation. It is filed as binding. To be noted: 500 nM ISRIB, 400 mM salt.
Sequence of eIF2B(αβγδε)2 (Homo sapiens, UniProt P49770+Q9UI10, P49770:H188A) (P49770 whole entry H188A): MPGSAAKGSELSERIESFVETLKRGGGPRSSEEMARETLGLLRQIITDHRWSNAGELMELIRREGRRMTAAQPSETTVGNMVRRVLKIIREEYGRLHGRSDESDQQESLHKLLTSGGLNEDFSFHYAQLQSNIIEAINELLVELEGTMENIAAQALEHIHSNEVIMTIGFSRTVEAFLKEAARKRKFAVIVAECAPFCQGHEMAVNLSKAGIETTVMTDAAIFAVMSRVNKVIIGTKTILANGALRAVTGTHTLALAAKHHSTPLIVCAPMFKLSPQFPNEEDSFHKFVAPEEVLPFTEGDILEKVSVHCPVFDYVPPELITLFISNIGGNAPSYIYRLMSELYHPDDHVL
Sequence of eIF2B(αβγδε)2 (Homo sapiens, UniProt P49770+Q9UI10, P49770:H188A) (Q9UI10 whole entry): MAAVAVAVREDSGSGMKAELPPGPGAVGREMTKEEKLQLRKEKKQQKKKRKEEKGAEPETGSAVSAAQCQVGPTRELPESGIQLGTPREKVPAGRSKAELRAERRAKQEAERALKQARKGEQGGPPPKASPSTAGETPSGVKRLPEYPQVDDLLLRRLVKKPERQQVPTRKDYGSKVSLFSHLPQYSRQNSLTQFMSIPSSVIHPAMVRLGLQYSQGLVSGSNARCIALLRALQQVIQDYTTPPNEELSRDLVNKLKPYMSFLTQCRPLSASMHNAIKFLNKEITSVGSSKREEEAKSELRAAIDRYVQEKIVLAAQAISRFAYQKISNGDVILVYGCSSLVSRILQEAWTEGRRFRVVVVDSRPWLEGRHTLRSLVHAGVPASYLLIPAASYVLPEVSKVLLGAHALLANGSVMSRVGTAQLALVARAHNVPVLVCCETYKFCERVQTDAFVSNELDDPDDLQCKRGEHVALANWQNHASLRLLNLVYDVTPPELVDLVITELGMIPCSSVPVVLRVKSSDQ
Sequence of eIF2B(αβγδε)2 (Homo sapiens, UniProt P49770+Q9UI10, P49770:H188A) (Q14232 whole entry partner): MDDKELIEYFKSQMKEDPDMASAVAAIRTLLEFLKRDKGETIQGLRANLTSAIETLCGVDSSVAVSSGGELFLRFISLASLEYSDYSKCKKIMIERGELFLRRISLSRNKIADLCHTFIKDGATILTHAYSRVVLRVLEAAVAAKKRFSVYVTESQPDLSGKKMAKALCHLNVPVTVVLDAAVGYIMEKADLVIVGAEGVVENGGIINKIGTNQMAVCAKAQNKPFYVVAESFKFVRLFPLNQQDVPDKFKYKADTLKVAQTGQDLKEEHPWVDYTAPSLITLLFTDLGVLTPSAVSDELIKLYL
Sequence of eIF2B(αβγδε)2 (Homo sapiens, UniProt P49770+Q9UI10, P49770:H188A) (Q9NR50 whole entry partner): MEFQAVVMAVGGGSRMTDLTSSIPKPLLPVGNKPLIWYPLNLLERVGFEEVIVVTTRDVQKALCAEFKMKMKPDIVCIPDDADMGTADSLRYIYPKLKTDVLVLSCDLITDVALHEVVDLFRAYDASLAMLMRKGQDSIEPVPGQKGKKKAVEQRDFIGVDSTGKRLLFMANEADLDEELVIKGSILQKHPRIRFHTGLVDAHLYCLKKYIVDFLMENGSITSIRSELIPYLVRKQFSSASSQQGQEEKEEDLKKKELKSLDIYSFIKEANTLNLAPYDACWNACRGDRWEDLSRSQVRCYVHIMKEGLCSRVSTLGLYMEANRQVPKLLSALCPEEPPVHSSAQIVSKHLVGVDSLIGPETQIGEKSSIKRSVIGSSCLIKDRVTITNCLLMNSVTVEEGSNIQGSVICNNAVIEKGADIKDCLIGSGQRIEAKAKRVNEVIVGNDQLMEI
Sequence of eIF2B(αβγδε)2 (Homo sapiens, UniProt P49770+Q9UI10, P49770:H188A) (Q13144 2-721 partner): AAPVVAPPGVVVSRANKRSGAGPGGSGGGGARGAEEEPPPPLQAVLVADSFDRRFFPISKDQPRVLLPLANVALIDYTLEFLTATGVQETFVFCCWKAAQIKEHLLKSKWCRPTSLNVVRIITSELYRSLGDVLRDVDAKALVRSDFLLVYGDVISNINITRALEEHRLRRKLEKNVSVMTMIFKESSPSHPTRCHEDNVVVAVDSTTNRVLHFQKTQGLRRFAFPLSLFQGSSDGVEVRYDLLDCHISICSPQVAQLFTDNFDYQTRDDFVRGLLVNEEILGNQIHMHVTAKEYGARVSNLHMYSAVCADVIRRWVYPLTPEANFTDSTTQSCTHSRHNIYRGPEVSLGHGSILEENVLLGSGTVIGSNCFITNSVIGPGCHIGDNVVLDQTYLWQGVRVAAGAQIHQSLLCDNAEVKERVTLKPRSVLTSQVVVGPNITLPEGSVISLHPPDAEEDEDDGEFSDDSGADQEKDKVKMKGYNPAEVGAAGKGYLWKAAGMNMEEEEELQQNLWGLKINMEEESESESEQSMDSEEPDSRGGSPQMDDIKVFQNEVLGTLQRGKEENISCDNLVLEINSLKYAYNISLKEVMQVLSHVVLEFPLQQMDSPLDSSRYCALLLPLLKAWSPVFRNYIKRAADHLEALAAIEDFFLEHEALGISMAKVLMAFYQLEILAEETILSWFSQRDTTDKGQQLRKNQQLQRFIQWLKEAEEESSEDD

Sequence of eIF2 (P41091 2-472): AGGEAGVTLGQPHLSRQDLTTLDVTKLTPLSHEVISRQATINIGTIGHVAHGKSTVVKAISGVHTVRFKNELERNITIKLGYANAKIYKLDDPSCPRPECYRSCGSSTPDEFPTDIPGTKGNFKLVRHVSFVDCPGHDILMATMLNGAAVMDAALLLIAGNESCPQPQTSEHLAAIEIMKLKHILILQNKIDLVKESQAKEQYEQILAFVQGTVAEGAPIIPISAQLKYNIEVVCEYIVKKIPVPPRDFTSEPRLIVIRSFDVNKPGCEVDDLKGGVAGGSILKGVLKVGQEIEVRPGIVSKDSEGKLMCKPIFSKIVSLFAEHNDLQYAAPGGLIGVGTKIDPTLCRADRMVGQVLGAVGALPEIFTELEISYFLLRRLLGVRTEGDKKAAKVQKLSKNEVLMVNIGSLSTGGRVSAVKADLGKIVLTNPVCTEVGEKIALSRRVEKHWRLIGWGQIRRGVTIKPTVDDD
Sequence of eIF2 (P05198 whole entry partner): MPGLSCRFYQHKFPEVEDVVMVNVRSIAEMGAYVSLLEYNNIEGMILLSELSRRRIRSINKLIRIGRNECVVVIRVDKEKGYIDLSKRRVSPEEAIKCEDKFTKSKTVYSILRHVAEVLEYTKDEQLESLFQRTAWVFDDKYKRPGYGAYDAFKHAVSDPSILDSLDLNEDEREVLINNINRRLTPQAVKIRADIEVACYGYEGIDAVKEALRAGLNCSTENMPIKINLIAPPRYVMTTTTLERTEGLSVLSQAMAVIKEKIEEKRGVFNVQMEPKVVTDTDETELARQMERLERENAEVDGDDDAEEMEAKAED
Sequence of eIF2 (P20042 2-333 partner): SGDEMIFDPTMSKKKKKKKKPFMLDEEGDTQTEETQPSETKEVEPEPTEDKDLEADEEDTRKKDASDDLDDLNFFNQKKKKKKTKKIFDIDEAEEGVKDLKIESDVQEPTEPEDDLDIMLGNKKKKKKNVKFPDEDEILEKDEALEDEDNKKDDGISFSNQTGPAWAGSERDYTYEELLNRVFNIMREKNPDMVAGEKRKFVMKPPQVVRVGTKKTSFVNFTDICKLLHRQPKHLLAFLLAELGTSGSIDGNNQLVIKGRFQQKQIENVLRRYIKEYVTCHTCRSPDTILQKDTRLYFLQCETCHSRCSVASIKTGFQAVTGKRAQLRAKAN
Sequence of eIF2B(αβγδε)2 (Homo sapiens, UniProt P49770+Q9UI10, Q9UI10:L179A) (P49770 whole entry): as the sequence (P49770 whole entry H188A) above, with A188H counted along it
Sequence of eIF2B(αβγδε)2 (Homo sapiens, UniProt P49770+Q9UI10, Q9UI10:L179A) (Q9UI10 whole entry L179A): as the sequence (Q9UI10 whole entry) above, with L179A counted along it
Sequence of eIF2B(αβγδε)2 (Homo sapiens, UniProt P49770+Q9UI10, Q9UI10:L179A) (Q14232 whole entry partner): as the sequence (Q14232 whole entry partner) above
Sequence of eIF2B(αβγδε)2 (Homo sapiens, UniProt P49770+Q9UI10, Q9UI10:L179A) (Q9NR50 whole entry partner): as the sequence (Q9NR50 whole entry partner) above
Sequence of eIF2B(αβγδε)2 (Homo sapiens, UniProt P49770+Q9UI10, Q9UI10:L179A) (Q13144 2-721 partner): as the sequence (Q13144 2-721 partner) above

In the case of `Nc1nc2c(ncn2[C@@H]2O[C@H](COP(=O)(O)OP(=O)(O)O)[C@@H](O)[C@H]2O)c(=O)[nH]1` [GDP], on eIF2, the “GDP unloading assay, displacement of Bodipy-GDP” value was “we added fluorescent Bodipy-GDP to GDP-bound eIF2”.
In the case of `C[C@@H](Oc1ccc(Cl)cc1)C(=O)N[C@H]1CC[C@H](NC(=O)[C@@H](C)Oc2ccc(Cl)cc2)CC1` [ISRIB-A19(R,R)], on eIF2B(αβγδε)2 [1], the “fold activation of GEF activity (kobs)” value is ~ 3 fold.
In the case of `O=C(COc1ccc(Cl)cc1)N[C@H]1CC[C@H](NC(=O)COc2ccc(Cl)cc2)CC1` [ISRIB], the “decamer stabilization (inactive: none seen)” value at eIF2B(αβγδε)2 [2] is recorded as “ISRIB did not stabilize eIF2B(βH188A) decamers”.
